Assay results taken from ChEMBL document CHEMBL1153911 (Bioorg Med Chem Lett, 2009).

Experiments:
Mu-type opioid receptor [1] = target: T1, Mu-type opioid receptor (Homo sapiens, UniProt P35372); experiment: […] activity against mu opioid receptor expressed in CHO cells assessed as stimulation [35S]GTPgammaS binding relative to DAMGO; format: functional, cell-based; parameters: concentration or dose not given beside the values
Outline: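 Membranes (10 µg) from the same receptor-expressing CHO cells incubated 30 min with 10 µM GDP, 0.1 nM [35S]GTPγS and varying drug concentrations. Nonspecific binding defined by 10 µM unlabelled GTPγS. Relative Emax and EC50 from nonlinear regression of concentration-effect curves.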

Homo sapiens [2] = species on record: Homo sapiens; experiment: Selectivity ratio of Ki for delta opioid receptor to Ki for mu opioid receptor
Outline: (§1)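 CHO cell membranes (50 µg) expressing cloned mu, delta or kappa opioid receptors, labelled with […] (mu), [3H]NTI (delta) or [3H]norBNI (kappa), with varying drug concentrations, 90 min at 30 °C. […] IC50 from Hill-plot linear regression, converted to Ki by Cheng-Prusoff.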

Homo sapiens [3] = species on record: Homo sapiens; experiment: Selectivity ratio of Ki for kappa opioid receptor to Ki for mu opioid receptor; outline: as §1
[4] = target: Kappa-type opioid receptor (Homo sapiens, UniProt P41145); experiment: Displacement of [3H]norBNI from kappa opioid receptor expressed in CHO cells; format: cell-based
Kappa-type opioid receptor, sequence (P41145 whole entry): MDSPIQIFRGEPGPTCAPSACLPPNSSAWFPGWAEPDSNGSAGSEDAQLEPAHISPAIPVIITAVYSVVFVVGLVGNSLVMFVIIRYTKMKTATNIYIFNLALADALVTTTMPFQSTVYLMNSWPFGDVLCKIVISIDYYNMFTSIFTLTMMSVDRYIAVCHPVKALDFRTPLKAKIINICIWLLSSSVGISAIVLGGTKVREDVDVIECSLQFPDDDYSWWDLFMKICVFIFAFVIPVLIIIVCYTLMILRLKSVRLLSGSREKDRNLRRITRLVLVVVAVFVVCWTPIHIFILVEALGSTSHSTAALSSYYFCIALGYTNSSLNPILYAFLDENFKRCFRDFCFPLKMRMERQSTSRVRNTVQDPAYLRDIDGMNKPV

Mu-type opioid receptor [5] = target: T1, Mu-type opioid receptor; experiment: Displacement of [3H]DAMGO from mu opioid receptor expressed in CHO cells; format: cell-based
[6] = target: Delta-type opioid receptor (Homo sapiens, UniProt P41143); experiment: Displacement of [3H]NTI from delta opioid receptor expressed in CHO cells; format: cell-based
Delta-type opioid receptor, sequence (P41143 whole entry): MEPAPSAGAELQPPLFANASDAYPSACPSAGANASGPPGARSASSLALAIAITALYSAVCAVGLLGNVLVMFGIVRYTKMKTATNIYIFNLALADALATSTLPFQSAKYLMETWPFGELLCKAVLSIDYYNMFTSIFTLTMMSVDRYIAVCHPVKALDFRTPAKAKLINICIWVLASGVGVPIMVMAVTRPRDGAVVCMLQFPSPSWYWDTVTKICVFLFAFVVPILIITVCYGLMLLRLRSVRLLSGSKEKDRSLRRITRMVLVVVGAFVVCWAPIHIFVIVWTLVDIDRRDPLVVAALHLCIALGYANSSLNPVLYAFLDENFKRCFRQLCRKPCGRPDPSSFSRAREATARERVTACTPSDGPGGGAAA
Outline: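 CHO cell membranes (50 µg) expressing cloned mu, delta or kappa opioid receptors, labelled with […] (mu), [3H]NTI (delta) or [3H]norBNI (kappa), with varying drug concentrations, 90 min at 30 °C. IC50 from Hill-plot linear regression, converted to Ki by Cheng-Prusoff.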

Mu-type opioid receptor [7] = target: T1, Mu-type opioid receptor; settings: CHO

T1 sequence (P35372 whole entry): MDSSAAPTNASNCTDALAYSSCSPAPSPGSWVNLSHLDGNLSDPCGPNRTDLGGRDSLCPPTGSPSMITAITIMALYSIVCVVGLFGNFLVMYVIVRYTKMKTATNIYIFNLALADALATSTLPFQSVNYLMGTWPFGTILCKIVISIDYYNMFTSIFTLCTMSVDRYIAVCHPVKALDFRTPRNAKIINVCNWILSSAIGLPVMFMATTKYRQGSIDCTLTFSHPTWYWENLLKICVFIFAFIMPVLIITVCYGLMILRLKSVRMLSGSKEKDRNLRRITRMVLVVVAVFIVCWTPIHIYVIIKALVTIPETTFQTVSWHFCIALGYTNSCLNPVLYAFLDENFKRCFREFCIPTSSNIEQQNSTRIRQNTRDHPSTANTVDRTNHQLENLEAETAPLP

`C[C@@H](O)[C@H](NC(=O)[C@H](NC(=O)[C@@H](NC(=O)[C@H](CCCNC(=N)N)NC(=O)C(Cc1c[nH]c2ccccc12)NC(=O)[C@@H](Cc1ccc(O)cc1)NC(=O)[C@H](CS)NC(=O)[C@H](N)Cc1ccccc1)[C@@H](C)O)C(C)(C)S)C(=O)O` (stereo in doubt) showed an Activity (Mu-type opioid receptor [1]) of 0%, a Ratio Ki (Homo sapiens [2]) of 713 and a Ratio Ki (Homo sapiens [3]) of 501.
For `O=C(O[C@@]12CCC(=O)[C@@H]3Oc4c(O)ccc5c4[C@@]31CCN(CC1CC1)[C@@H]2C5)c1ccccc1`, the Activity (Mu-type opioid receptor [1]) was 0%, the Ratio Ki (Homo sapiens [2]) was over 81 and the Ratio Ki (Homo sapiens [3]) was 5.
With `O=C(O[C@@]12CCC(=O)[C@@H]3Oc4c(O)ccc5c4[C@@]31CCN(CC1CC1)[C@@H]2C5)c1ccc2ccccc2c1` the Activity (Mu-type opioid receptor [1]) was 0%, the Ratio Ki (Homo sapiens [2]) was 4 and the Ratio Ki (Homo sapiens [3]) was under 1.
With `O=C(O[C@@]12CCC(=O)[C@@H]3Oc4c(O)ccc5c4[C@@]31CCN(CC1CC1)[C@@H]2C5)c1cc2ccccc2cn1` the Activity (Mu-type opioid receptor [1]) was 0%, the Ratio Ki (Homo sapiens [2]) was over 146 and the Ratio Ki (Homo sapiens [3]) was over 146.
For `O=C(O[C@@]12CCC(=O)[C@@H]3Oc4c(O)ccc5c4[C@@]31CCN(CC1CC1)[C@@H]2C5)c1ccc2ccccc2n1`, the Activity (Mu-type opioid receptor [1]) was 0%, the Ratio Ki (Homo sapiens [2]) was 16 and the Ratio Ki (Homo sapiens [3]) was 47.
`COc1cccc2c1[C@]13CCN(CC4CC4)[C@H](C2)[C@]1(OC)CCC(=O)C3` showed a Ratio Ki (Homo sapiens [2]) of 40 and a Ratio Ki (Homo sapiens [3]) of 45.
In the case of `O=C(O[C@@]12CCC(=O)[C@@H]3Oc4c(O)ccc5c4[C@@]31CCN(CC1CC1)[C@@H]2C5)c1cccnc1`, the Activity (Mu-type opioid receptor [1]) is reported as 0%, the Ratio Ki (Homo sapiens [2]) is reported as 107 and the Ratio Ki (Homo sapiens [3]) is reported as 30.
Work on `O=C(O[C@@]12CCC(=O)[C@@H]3Oc4c(O)ccc5c4[C@@]31CCN(CC1CC1)[C@@H]2C5)c1cnc2ccccc2c1` yielded an Activity (Mu-type opioid receptor [1]) of 22%, a Ratio Ki (Homo sapiens [2]) of 304 and a Ratio Ki (Homo sapiens [3]) of 55.
Work on `COC(=O)/C=C/C(=O)N[C@@H]1CC[C@@]2(O)[C@H]3Cc4ccc(O)c5c4[C@@]2(CCN3CC2CC2)[C@H]1O5` yielded an Activity (Mu-type opioid receptor [1]) of 0%, a Ki [4] of 0.94 nM and a Ki (Mu-type opioid receptor [5]) of 0.41 nM. It also gave a Ki [6] of 27.8 nM.
With `O=C(O[C@@]12CCC(=O)[C@@H]3Oc4c(O)ccc5c4[C@@]31CCN(CC1CC1)[C@@H]2C5)c1ccccn1` the Activity (Mu-type opioid receptor [1]) was 0%, the Ratio Ki (Homo sapiens [2]) was 838 and the Ratio Ki (Homo sapiens [3]) was 182. The Ke (Mu-type opioid receptor [7]) was 0.2 nM.
With `O=C(O[C@@]12CCC(=O)[C@@H]3Oc4c(O)ccc5c4[C@@]31CCN(CC1CC1)[C@@H]2C5)c1ccncc1` the Activity (Mu-type opioid receptor [1]) was 0%, the Ratio Ki (Homo sapiens [2]) was 73 and the Ratio Ki (Homo sapiens [3]) was 9.
